Legend:
[1] = tested on: NCI-H226; assay: Antiproliferative activity against human NCI-H226 cells after 48 hrs; format: functional; details: NCI-H226, 48 h
Summary of the method: (§1)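 NCI 60-cell screen. Cells were grown in RPMI 1640 with 5% FBS and 2 mM L-glutamine, then plated at 5,000–40,000 cells/well according to doubling time and preincubated for 24 h at 37 °C in 5% CO2. Compounds were dissolved in DMSO at 400× the top final concentration and tested at five 10-fold dilutions from 10−4 to 10−8 M for 48 h. Growth was read spectrophotometrically; GI50 is 50% net protein reduction.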

[2] = tested on: MOLT-4; assay: Antiproliferative activity against human MOLT4 cells after 48 hrs; format: functional; details: MOLT-4, 48 h; summary of the method: as §1
[3] = tested on: HCT-15; assay: Antiproliferative activity against human HCT15 cells after 48 hrs; format: functional; details: Homo sapiens, HCT-15, 48 h; summary of the method: as §1
[4] = tested on: Malme-3M; assay: Antiproliferative activity against human MALME3M cells after 48 hrs; format: functional; summary of the method: as §1
[5] = tested on: COLO 205; assay: Antiproliferative activity against human COLO205 cells after 48 hrs; format: functional; details: COLO 205, 48 h; summary of the method: as §1
[6] = tested on: A498; assay: Antiproliferative activity against human A498 cells after 48 hrs; format: functional; details: A498, 48 h; summary of the method: as §1
[7] = Antiproliferative activity against human NCI-ADR-RES cells after 48 hrs; format: functional; summary of the method: as §1
[8] = tested on: MCF7; assay: Drug level in human MCF7 cells at 10 uM per 10^6 cells after 0.5 hrs; format: ADME, cell-based; details: mcf7, 0.5 h
Summary of the method: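 MCF7 cells kept in RPMI 1640 with 10% fetal calf serum at 37 °C, 5% CO2, then treated with 10 μM analog. Intracellular analog measured over time by HPLC-MS in positive-ion MRM mode. Quantified against calibration curves made by spiking an artificial matrix with standards plus internal standard, using analyte/IS peak-area ratios and linear regression. Reported as pmol per 1×10^6 cells.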

[9] = tested on: UACC-62; assay: Antiproliferative activity against human UACC62 cells after 48 hrs; format: functional; details: UACC-62, 48 h
Summary of the method: (§2)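 NCI 60-cell-line screen. Lines grown in RPMI 1640 with 5% fetal bovine serum and 2 mM L-glutamine, plated at 5,000–40,000 cells/well according to doubling time, left 24 h at 37 °C in 5% CO2. Drug stocks in DMSO at 400-fold the top final concentration. Five 10-fold dilutions, 10−4 to 10−8 M, incubated 48 h. Growth read spectrophotometrically as net protein; GI50 taken as 50% reduction.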

[10] = tested on: HCT-116; assay: Antiproliferative activity against human HCT116 cells after 48 hrs; format: functional; details: HCT-116, 48 h; summary of the method: as §1
[11] = tested on: 786-0; assay: Antiproliferative activity against human 786-0 cells after 48 hrs; format: functional; details: 786-0, 48 h; summary of the method: as §1
[12] = tested on: NCI-H322M; assay: Antiproliferative activity against human NCI-H322M cells after 48 hrs; format: functional; summary of the method: as §1
[13] = tested on: SK-MEL-2; assay: Antiproliferative activity against human SKMEL2 cells after 48 hrs; format: functional; details: SK-MEL-2, 48 h; summary of the method: as §1
[14] = tested on: OVCAR-8; assay: Antiproliferative activity against human OVCAR8 cells after 48 hrs; format: functional; details: OVCAR-8, 48 h; summary of the method: as §1
[15] = tested on: OVCAR-5; assay: Antiproliferative activity against human OVCAR5 cells after 48 hrs; format: functional; details: OVCAR-5, 48 h; summary of the method: as §1
[16] = tested on: MDA-MB-231; assay: Antiproliferative activity against human MDA-MB-231 cells after 48 hrs; format: functional; details: MDA-MB-231, 48 h; summary of the method: as §1
[17] = Antiproliferative activity against human HL60(TB) cells after 48 hrs; format: functional, HL-60(TB); details: HL-60, 48 h
Summary of the method: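 NCI 60-line panel screen: cells grown in RPMI 1640 with 5% fetal bovine serum and 2 mM L-glutamine, plated at 5,000–40,000 cells/well by doubling time, and preincubated 24 h at 37 °C in 5% CO2. Drugs were solubilised in DMSO at 400-fold the final maximum and tested at five 10-fold dilutions from 10−4 to 10−8 M for 48 h. Net protein was read spectrophotometrically, and the concentration giving 50% reduction was reported as log10 GI50.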

[18] = tested on: NCI-H23; assay: Antiproliferative activity against human NCI-H23 cells after 48 hrs; format: functional; details: NCI-H23, 48 h; summary of the method: as §1
[19] = tested on: RXF 393; assay: Antiproliferative activity against human RXF393 cells after 48 hrs; format: functional; details: RXF 393, 48 h; summary of the method: as §1
[20] = tested on: CAKI-1; assay: Antiproliferative activity against human CAKI1 cells after 48 hrs; format: functional; details: CAKI-1, 48 h; summary of the method: as §1
[21] = tested on: TK-10; assay: Antiproliferative activity against human TK10 cells after 48 hrs; format: functional; details: TK-10, 48 h; summary of the method: as §2
[22] = tested on: SF-295; assay: Antiproliferative activity against human SF295 cells after 48 hrs; format: functional; details: SF-295, 48 h; summary of the method: as §1
[23] = tested on: BT-549; assay: Antiproliferative activity against human BT549 cells after 48 hrs; format: functional; details: BT-549, 48 h; summary of the method: as §1
[24] = tested on: NCI-H460; assay: Antiproliferative activity against human NCI-H460 cells after 48 hrs; format: functional; details: NCI-H460, 48 h; summary of the method: as §1
[25] = tested on: SN12C; assay: Antiproliferative activity against human SN12C cells after 48 hrs; format: functional; summary of the method: as §1
[26] = read-out: Log LC50 (the source's name) (converted)

Which results are given for `C[C@H](NC(=O)CCCCCCCCCCCCCCC[n+]1ccccc1)[C@H](O)c1ccccc1.[Br-]`?
GI50 [1]: 6.46 µM; CC50 [1, 26]: 89.1 µM; TGI ([1]; read-out: Log TGI (converted)): 26.9 µM; GI50 [2]: 4.9 µM; LC50 [2]: 63.1 µM; TGI ([2]; read-out: Log TGI (converted)): 18.6 µM; GI50 [3]: 57.5 µM; LC50 [3]: > 100 µM; TGI ([3]; read-out: Log TGI (converted)): > 100 µM; GI50 [4]: 2450 nM; LC50 [4]: 20 µM; TGI ([4]; read-out: Log TGI (converted)): 5.89 µM; GI50 [5]: 1050 nM; CC50 [5, 26]: 31.6 µM; TGI ([5]; read-out: Log TGI (converted)): 4.9 µM; GI50 [6]: 17.8 µM; CC50 [6, 26]: 57.5 µM; TGI ([6]; read-out: Log TGI (converted)): 32.4 µM; GI50 [7]: > 100 µM; LC50 [7]: > 100 µM; TGI ([7]; read-out: Log TGI (converted)): > 100 µM; Drug uptake [8]: 800 pmol; GI50 [9]: 1860 nM; LC50 [9]: 25.1 µM; TGI ([9]; read-out: Log TGI (converted)): 5.75 µM; GI50 [10]: 3.47 µM; LC50 [10]: 38.9 µM; TGI ([10]; read-out: Log TGI (converted)): 14.8 µM; GI50 [11]: 10.2 µM; CC50 [11, 26]: 49 µM; TGI ([11]; read-out: Log TGI (converted)): 22.4 µM; GI50 [12]: 14.5 µM; CC50 [12, 26]: 52.5 µM; TGI ([12]; read-out: Log TGI (converted)): 31.6 µM; GI50 [13]: 2880 nM; LC50 [13]: 60.3 µM; TGI ([13]; read-out: Log TGI (converted)): 7.41 µM; GI50 [14]: 3.89 µM; CC50 [14, 26]: > 100 µM; TGI ([14]; read-out: Log TGI (converted)): 22.9 µM; GI50 [15]: 11 µM; CC50 [15, 26]: 51.3 µM; TGI ([15]; read-out: Log TGI (converted)): 24 µM; GI50 [16]: 3.24 µM; LC50 (50% lethal concentration) [16]: 42.7 µM; TGI ([16]; read-out: Log TGI (converted)): 33.1 µM; GI50 [17]: 1480 nM; LC50 [17]: 31.6 µM; TGI ([17]; read-out: Log TGI (converted)): 4.37 µM; GI50 [18]: 2950 nM; CC50 [18, 26]: 49 µM; TGI ([18]; read-out: Log TGI (converted)): 15.5 µM; GI50 [19]: 12 µM; CC50 [19, 26]: 74.1 µM; TGI ([19]; read-out: Log TGI (converted)): 29.5 µM; GI50 [20]: 14.1 µM; CC50 [20, 26]: 53.7 µM; TGI ([20]; read-out: Log TGI (converted)): 27.5 µM; GI50 [21]: 14.5 µM; CC50 [21, 26]: 56.2 µM; TGI ([21]; read-out: Log TGI (converted)): 28.2 µM; GI50 [22]: 14.5 µM; LC50 [22]: 53.7 µM; TGI ([22]; read-out: Log TGI (converted)): 27.5 µM; LC50 [23]: 8.71 µM; TGI ([23]; read-out: Log TGI (converted)): 851 nM; GI50 [24]: 2820 nM; CC50 [24, 26]: 41.7 µM; TGI ([24]; read-out: Log TGI (converted)): 13.2 µM; GI50 [25]: 3.47 µM; LC50 (50% net cell kill) [25]: 47.9 µM; TGI ([25]; read-out: Log TGI (converted)): 14.8 µM
